Key:
MT4 = assay: Antiproliferative activity against human MT4 cells after 96 hrs by MTT assay; type: functional, cell-based; conditions: MT4, 96 h
Method in brief: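 Exponentially growing MT-4 cells (CD4+ human T-cells carrying integrated HTLV-1 genome), seeded at 1×10^5 cells/mL in RPMI-1640 with 10% FCS and antibiotics. Serial dilutions of compound (DMSO stock 100 mM, diluted in medium), 37 °C, 5% CO₂, 96 h. Viability read by MTT. 50% inhibition versus untreated controls by linear regression. Mean ± SD of three independent determinations.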

HL-60(TB) = assay: Growth inhibition of human HL-60(TB) cells after 48 hrs by sulforhodamine B assay; type: functional; conditions: HL-60, 48 h
Method in brief: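 NCI 60-cell-line screen, HL-60(TB) included. Compound given at five 10-fold dilutions from 10^-4 to 10^-8 M. Cells exposed for the last 48 h of a 72 h incubation. Growth or viability estimated by sulforhodamine B protein assay. GI50 is the concentration giving 50% growth inhibition. Values outside the tested range are reported as greater or less than the highest or lowest concentration.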

K562 = assay: Growth inhibition of human K562 cells after 48 hrs by sulforhodamine B assay; type: functional; conditions: K562, 48 h
Method in brief: (§1)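 NCI 60-cell-line screen. Compounds tested at five 10-fold dilutions from 10^-4 to 10^-8 M. Cells exposed for the last 48 h of a 72 h incubation, growth estimated by sulforhodamine B protein assay. GI50 is the concentration giving 50% growth inhibition. Values beyond the tested range are expressed as greater or lesser than the extreme concentration.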

[1] = Growth inhibition of human MOLT4 cells after 48 hrs by sulforhodamine B assay; type: functional; conditions: MOLT-4, 48 h; method in brief: as §1
[2] = Growth inhibition of human RPMI8226 cells after 48 hrs by sulforhodamine B assay; type: functional; conditions: RPMI-8226, 48 h
SR = assay: Growth inhibition of human SR cells after 48 hrs by sulforhodamine B assay; type: functional
A549 = assay: Growth inhibition of human A549 cells after 48 hrs by sulforhodamine B assay; type: functional; conditions: A549, 48 h; method in brief: as §1
HOP-62 = assay: Growth inhibition of human HOP62 cells after 48 hrs by sulforhodamine B assay; type: functional; conditions: HOP-62, 48 h; method in brief: as §1
[3] = Growth inhibition of human HOP92 cells after 48 hrs by sulforhodamine B assay; type: functional; conditions: HOP-92, 48 h; method in brief: as §1
NCI-H226 = assay: Growth inhibition of human NCI-H226 cells after 48 hrs by sulforhodamine B assay; type: functional; conditions: NCI-H226, 48 h; method in brief: as §1
NCI-H23 = assay: Growth inhibition of human NCI-H23 cells after 48 hrs by sulforhodamine B assay; type: functional; conditions: NCI-H23, 48 h; method in brief: as §1
NCI-H322M = assay: Growth inhibition of human NCI-H322M cells after 48 hrs by sulforhodamine B assay; type: functional; method in brief: as §1
NCI-H460 = assay: Growth inhibition of human NCI-H460 cells after 48 hrs by sulforhodamine B assay; type: functional; conditions: NCI-H460, 48 h; method in brief: as §1
[4] = Growth inhibition of human COLO205 cells after 48 hrs by sulforhodamine B assay; type: functional; conditions: COLO 205, 48 h; method in brief: as §1
HCT-116 = assay: Growth inhibition of human HCT116 cells after 48 hrs by sulforhodamine B assay; type: functional; conditions: HCT-116, 48 h; method in brief: as §1
HCT-15 = assay: Growth inhibition of human HCT15 cells after 48 hrs by sulforhodamine B assay; type: functional; conditions: HCT-15, 48 h; method in brief: as §1
HT-29 = assay: Growth inhibition of human HT-29 cells after 48 hrs by sulforhodamine B assay; type: functional; conditions: HT-29, 48 h; method in brief: as §1
KM12 = assay: Growth inhibition of human KM12 cells after 48 hrs by sulforhodamine B assay; type: functional; conditions: KM12, 48 h; method in brief: as §1
SW-620 = assay: Growth inhibition of human SW620 cells after 48 hrs by sulforhodamine B assay; type: functional; conditions: SW-620, 48 h
SF-268 = assay: Growth inhibition of human SF268 cells after 48 hrs by sulforhodamine B assay; type: functional; conditions: SF-268, 48 h
[5] = Growth inhibition of human SF295 cells after 48 hrs by sulforhodamine B assay; type: functional; conditions: SF-295, 48 h
[6] = Growth inhibition of human SF539 cells after 48 hrs by sulforhodamine B assay; type: functional; conditions: SF-539, 48 h
SNB-19 = assay: Growth inhibition of human SNB19 cells after 48 hrs by sulforhodamine B assay; type: functional; conditions: SNB-19, 48 h
SNB-75 = assay: Growth inhibition of human SNB75 cells after 48 hrs by sulforhodamine B assay; type: functional; conditions: SNB-75, 48 h
U-251 = assay: Growth inhibition of human U251 cells after 48 hrs by sulforhodamine B assay; type: functional; conditions: U-251, 48 h
M14 = assay: Growth inhibition of human M14 cells after 48 hrs by sulforhodamine B assay; type: functional; conditions: M14, 48 h; method in brief: as §1
MDA-MB-435 = assay: Growth inhibition of human MDA-MB-435 cells after 48 hrs by sulforhodamine B assay; type: functional; conditions: MDA-MB-435, 48 h; method in brief: as §1
SK-MEL-2 = assay: Growth inhibition of human SK-MEL-2 cells after 48 hrs by sulforhodamine B assay; type: functional; conditions: SK-MEL-2, 48 h
SK-MEL-28 = assay: Growth inhibition of human SK-MEL-28 cells after 48 hrs by sulforhodamine B assay; type: functional; conditions: SK-MEL-28, 48 h
SK-MEL-5 = assay: Growth inhibition of human SK-MEL-5 cells after 48 hrs by sulforhodamine B assay; type: functional; conditions: SK-MEL-5, 48 h
UACC-62 = assay: Growth inhibition of human UACC62 cells after 48 hrs by sulforhodamine B assay; type: functional; conditions: UACC-62, 48 h
IGROV-1 = assay: Growth inhibition of human IGROV1 cells after 48 hrs by sulforhodamine B assay; type: functional; conditions: IGROV-1, 48 h; method in brief: as §1
OVCAR-3 = assay: Growth inhibition of human OVCAR3 cells after 48 hrs by sulforhodamine B assay; type: functional; conditions: OVCAR-3, 48 h; method in brief: as §1
[7] = Growth inhibition of human NCI-ADR-RES cells after 48 hrs by sulforhodamine B assay; type: functional; method in brief: as §1
SK-OV-3 = assay: Growth inhibition of human SKOV3 cells after 48 hrs by sulforhodamine B assay; type: functional; conditions: SK-OV-3, 48 h
786-0 = assay: Growth inhibition of human 786-0 cells after 48 hrs by sulforhodamine B assay; type: functional; conditions: 786-0, 48 h; method in brief: as §1
A498 = assay: Growth inhibition of human A498 cells after 48 hrs by sulforhodamine B assay; type: functional; conditions: A498, 48 h; method in brief: as §1
CAKI-1 = assay: Growth inhibition of human CAKI-1 cells after 48 hrs by sulforhodamine B assay; type: functional; conditions: CAKI-1, 48 h; method in brief: as §1
[8] = Growth inhibition of human RXF393 cells after 48 hrs by sulforhodamine B assay; type: functional; conditions: RXF 393, 48 h
SN12C = assay: Growth inhibition of human SN12C cells after 48 hrs by sulforhodamine B assay; type: functional
PC-3 = assay: Growth inhibition of human PC3 cells after 48 hrs by sulforhodamine B assay; type: functional; conditions: PC-3, 48 h
DU-145 = assay: Growth inhibition of human DU145 cells after 48 hrs by sulforhodamine B assay; type: functional; conditions: DU-145, 48 h; method in brief: as §1
MCF7 = assay: Growth inhibition of human MCF7 cells after 48 hrs by sulforhodamine B assay; type: functional; conditions: MCF7, 48 h; method in brief: as §1
MDA-MB-231 = assay: Growth inhibition of human MDA-MB-231 cells after 48 hrs by sulforhodamine B assay; type: functional; conditions: MDA-MB-231, 48 h; method in brief: as §1
[9] = Growth inhibition of human Hs 578T cells after 48 hrs by sulforhodamine B assay; type: functional; method in brief: as §1
T47D = assay: Growth inhibition of human T47D cells after 48 hrs by sulforhodamine B assay; type: functional
MDA-MB-468 = assay: Growth inhibition of human MDA-MB-468 cells after 48 hrs by sulforhodamine B assay; type: functional; conditions: MDA-MB-468, 48 h; method in brief: as §1

Compound: COc1ccc(-c2[nH]c3ccc(OC)cc3c2C=C(C#N)C#N)cc1
- EC50 (MT4): 300 nM
- GI50 (HL-60(TB)): 363 nM
- GI50 (K562): 345 nM
- GI50 [1]: 369 nM
- GI50 [2]: 5100 nM
- GI50 (SR): 152 nM
- GI50 (A549): 3800 nM
- GI50 (HOP-62): 3300 nM
- GI50 [3]: 23000 nM
- GI50 (NCI-H226): 1500 nM
- GI50 (NCI-H23): 2000 nM
- GI50 (NCI-H322M): 380 nM
- GI50 (NCI-H460): 472 nM
- GI50 [4]: 291 nM
- GI50 (HCT-116): 487 nM
- GI50 (HCT-15): 778 nM
- GI50 (HT-29): 407 nM
- GI50 (KM12): 590 nM
- GI50 (SW-620): 579 nM
- GI50 (SF-268): 1700 nM
- GI50 [5]: 306 nM
- GI50 [6]: 774 nM
- GI50 (SNB-19): 13700 nM
- GI50 (SNB-75): 593 nM
- GI50 (U-251): 635 nM
- GI50 (M14): 308 nM
- GI50 (MDA-MB-435): 122 nM
- GI50 (SK-MEL-2): 5900 nM
- GI50 (SK-MEL-28): 1700 nM
- GI50 (SK-MEL-5): 324 nM
- GI50 (UACC-62): 357 nM
- GI50 (IGROV-1): 5800 nM
- GI50 (OVCAR-3): 424 nM
- GI50 [7]: 403 nM
- GI50 (SK-OV-3): 892 nM
- GI50 (786-0): 14300 nM
- GI50 (A498): 75 nM
- GI50 (CAKI-1): 392 nM
- GI50 [8]: 5500 nM
- GI50 (SN12C): 15900 nM
- GI50 (PC-3): 342 nM
- GI50 (DU-145): 917 nM
- GI50 (MCF7): 385 nM
- GI50 (MDA-MB-231): 1300 nM
- GI50 [9]: 513 nM
- GI50 (T47D): 2600 nM
- GI50 (MDA-MB-468): 503 nM

Reference: ChEMBL document CHEMBL3616442, “Unconventional Knoevenagel-type indoles: Synthesis and cell-based studies for the identification of pro-apoptotic agents” (Eur J Med Chem, 2015)
